CR mimetic SO: yeast age-related superoxide inhibition as caloric restriction mimetic; S. cerevisiae aged cells, superoxide DHE fluorescence; stronger effect = lower value; superoxide response (% of plate mean), % at 10 µM; hit rate 0.18% among 330,000; AID 2690;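 active = superoxide response under a set limit, about three screen SD below normal, cut at about 65% in these data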;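 note: yeast aged for seven days with compound at 30 °C before DHE staining; 100% = average MFI of all compound-treated wells on the plate with controls excluded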
TRPC4 PAM: allosteric potentiators of mouse TRPC4 channel | Q9QUQ5 | hit rate 0.42% among 310,000 | B-score at 10 µM | HEK293 TRPC4beta/mu-opioid, DAMGO EC20, Fluo-4 Ca2+ flux; stronger effect = higher value | AID 2227;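 active = B-score of calcium response area above 5 SD of library B-scores, with initial fluorescence ratio within 5 SD of library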;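 note: B-score of integrated fluorescence ratio over time as area under calcium response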
Target sequence (Q9QUQ5 whole entry, looked up): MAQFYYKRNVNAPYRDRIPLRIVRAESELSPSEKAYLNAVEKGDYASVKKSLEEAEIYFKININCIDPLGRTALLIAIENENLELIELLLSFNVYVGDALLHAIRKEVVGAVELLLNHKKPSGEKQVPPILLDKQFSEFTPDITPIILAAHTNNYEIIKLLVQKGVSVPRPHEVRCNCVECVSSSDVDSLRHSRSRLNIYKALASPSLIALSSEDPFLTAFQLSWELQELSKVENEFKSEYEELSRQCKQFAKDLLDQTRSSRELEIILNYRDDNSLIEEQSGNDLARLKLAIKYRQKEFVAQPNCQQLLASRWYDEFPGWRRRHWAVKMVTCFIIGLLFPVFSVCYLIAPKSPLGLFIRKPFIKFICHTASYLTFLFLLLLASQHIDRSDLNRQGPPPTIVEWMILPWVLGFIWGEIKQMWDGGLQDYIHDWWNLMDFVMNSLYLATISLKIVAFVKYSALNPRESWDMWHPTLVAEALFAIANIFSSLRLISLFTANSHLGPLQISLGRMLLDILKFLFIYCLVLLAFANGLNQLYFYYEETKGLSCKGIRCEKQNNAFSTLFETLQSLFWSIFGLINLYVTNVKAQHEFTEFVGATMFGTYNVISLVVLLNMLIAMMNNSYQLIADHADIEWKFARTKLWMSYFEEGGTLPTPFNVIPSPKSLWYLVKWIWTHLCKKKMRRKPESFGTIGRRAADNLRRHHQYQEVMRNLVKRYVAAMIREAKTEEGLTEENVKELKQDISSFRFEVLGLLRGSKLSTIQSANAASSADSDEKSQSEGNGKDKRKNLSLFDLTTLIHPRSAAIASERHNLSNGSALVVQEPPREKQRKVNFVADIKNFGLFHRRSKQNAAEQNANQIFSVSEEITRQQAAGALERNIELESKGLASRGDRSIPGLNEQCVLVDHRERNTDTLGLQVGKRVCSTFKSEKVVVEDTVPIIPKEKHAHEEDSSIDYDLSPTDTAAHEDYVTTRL
TRPC4 act: activators of mouse TRPC4 channel. B-score at 10 µM. HEK293 TRPC4beta/mu-opioid, Fluo4 calcium fluorescence; stronger effect = higher value. hit rate 0.49% among 310,000. Q9QUQ5;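 active = B-score above 5 SD of library B-scores, and initial fluorescence ratio not above library mean plus 5 SD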;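 note: positive B-score marks a calcium rise read as TRPC4 activation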
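system = HEK293 cells stably co-expressing mouse TRPC4beta and mu-opioid receptor | schedule = Fluo4 dye loading 45 min at room temperature, 110 s recording | measure = B-scored integrated calcium fluorescence ratio | signal = Fluo4 calcium-sensitive dye fluorescence, kinetic, 1 Hz baseline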
TRPC6 act: mouse TRPC6 channel activation; HEK293-TRPC6 membrane potential dye fluorescence; stronger effect = higher value; hit rate 0.13% among 310,000; B-score at 10 µM; Q61143;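 active = B-score of the integrated fluorescence ratio above library mean plus 3 SD, and starting fluorescence ratio within library mean plus 5 SD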;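 note: higher score means more depolarization so channel activation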
TRPC4 block: TRPC4 (mouse) channel inhibition. AID 2247. B-score at 10 µM. HEK293 TRPC4beta/mu-opioid, DAMGO-evoked Fluo4 calcium flux; stronger effect = lower value. hit rate 0.39% among 300,000;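 active = B-score over 3 SD under the library average, no early fluorescence shift, positive overall ratio signal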
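System: stable TRPC4beta/mu-opioid receptor HEK293 cells; Dosing: single-point compound dosing; Measured by: Fluo4 Ca2+ flux fluorescence; Read-out basis: per-well B score of integrated baseline-normalized Fluo4 ratio.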
TRPC6 inh: inhibitors of mouse TRPC6 channel; HEK293-TRPC6, membrane potential dye, ACh-evoked depolarization; stronger effect = lower value; AID 2553; B-score at 10 µM; Q61143; hit rate 1.1% among 310,000;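 active = B-score under library mean minus 3 SD, initial fluorescence not abnormally high, positive integrated signal ratio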;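 note: B-score derived from integrated fluorescence ratio over the kinetic read; more negative B-score means stronger inhibition of depolarization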
TRPC4 spec 2: mouse TRPC4 off-target activity of TRPC6 inhibitors, second screen | HEK293 TRPC4/MOR, membrane potential dye fluorescence; channel activated by saturating DAMGO dose | AID 2776 | inhibition, % at 10 µM | hit rate 42% among 920 | shares compounds with TRPC6 inh;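 active = compounds whose fluorescence signal differed from control wells by over 3 SD, either direction, in both duplicate plates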
TRPC4 spec: tests whether TRPC6 inhibitors also affect mouse TRPC4; shares compounds with TRPC6 inh; HEK293 TRPC4/mu-opioid, membrane potential fluorescence; activity change, negative = inhibition, % at 10 µM; hit rate 61% among 920; AID 2777;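 active = rise or fall in signal beyond 3 SD of buffer-only wells in both replicate plates, either sign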;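 note: integrated kinetic ratio of fluorescence range over baseline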
HEK293 MPD ctr 2-1: second counter-screen for TRPC6 inhibitors: parental HEK293 cells; signal change vs control, % at 10 µM; hit rate 31% among 920; shares compounds with TRPC6 inh; parental HEK293 membrane potential dye fluorescence; maximal acetylcholine challenge after compound addition;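 active = membrane potential signal moving either way by over 3 SD of the maximum-effect control, in both duplicate plates, meaning non-specific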
HEK293 MPD ctr-1: counter-screen for TRPC6 inhibitors: effect in parental HEK293 cells. shares compounds with TRPC6 inh. parental HEK293 membrane potential dye fluorescence. membrane potential signal change, % at 10 µM. hit rate 60% among 920. AID 2780;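 active = membrane potential signal shifting up or down by more than 3 SD of buffer-only wells, on both duplicate plates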
HEK293 MPD ctr-2: parental HEK293 nonspecific activity of TRPC6 modulators; shares compounds with TRPC6 inh; membrane potential dye fluorescence; membrane potential signal change, % at 10 µM; hit rate 51% among 2,400; AID 488924;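 active = membrane potential signal moves up or down beyond 5 SD from buffer-only wells, on both duplicate plates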
HEK293 MPD ctr 2-2: parental HEK293 nonspecific activity of TRPC6 modulators, second screen; shares compounds with TRPC6 inh; membrane potential dye fluorescence; after compound, maximal acetylcholine stimulation; inhibition, % at 10 µM; hit rate 14% among 2,400; AID 488926;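 active = membrane potential signal drops by more than 5 SD from the mean control signal, in both duplicate plates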;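 note: plate controls were acetylcholine ECmax control wells for no effect and buffer only wells for full effect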
TRPC4 ctr mod: mouse TRPC4 off-target activity of TRPC6 modulators; AID 488927; shares compounds with TRPC6 inh; percent change from control (negative = decrease, positive = increase), % at 10 µM; hit rate 69% among 2,400; HEK293 TRPC4/mu-opioid, membrane potential fluorescence;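 active = membrane potential signal moved up or down beyond 5 SD of buffer control wells, in both duplicate plates, actives on both sides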;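 note: plate controls were assay buffer wells for no effect and DAMGO maximal-effect wells for full effect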
TRPC4/MOR inh 2: second selectivity test of TRPC6 modulators against mouse TRPC4. shares compounds with TRPC6 inh. HEK293 TRPC4/mu-opioid, membrane potential dye fluorescence; stimulated with maximal-effect DAMGO. inhibition, % at 10 µM. hit rate 55% among 2,400;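 active = drop in membrane potential signal beyond 5 SD of the control wells in both duplicate plates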;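 note: TRPC4 counter screen for TRPC6 hits run under conditions tuned for TRPC6 not TRPC4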
TRPC6 inh conf: confirmation of mouse TRPC6 inhibitors. shares compounds with TRPC6 inh. HEK293-TRPC6, membrane potential dye, ACh-evoked depolarization. inhibition, % at 10 µM. hit rate 43% among 3,300. AID 488960;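 active = fluorescence ratio falls more than 5 SD below the full-stimulation control mean, in both duplicate runs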;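 note: integrated fluorescence ratio of peak minus minimum over baseline after agonist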
TRPC6 act confirm: confirmation of mouse TRPC6 activators; activation, % at 10 µM; AID 488961; HEK293-TRPC6 membrane potential dye fluorescence, FDSS; shares compounds with TRPC6 inh; hit rate 11% among 2,800;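 active = ratio signal rise beyond 5 SD above unstimulated control wells' mean, seen in both duplicate runs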;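 note: plate controls were buffer EC0 wells for no effect and acetylcholine ECmax response for full effect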
The depositor's hits bear a star; i = inactive; · = no result shown. Shown are actives, neighbours in structure and some others; about 2.3% of the full set was active somewhere.

SMILES | CR mimetic SO | TRPC4 PAM | TRPC4 act | TRPC6 act | TRPC4 block | TRPC6 inh | TRPC4 spec 2 | TRPC4 spec | HEK293 MPD ctr 2-1 | HEK293 MPD ctr-1 | HEK293 MPD ctr-2 | HEK293 MPD ctr 2-2 | TRPC4 ctr mod | TRPC4/MOR inh 2 | TRPC6 inh conf | TRPC6 act confirm
Cc1ccc(-c2csc(NC(=O)CSc3nc(C)cc(=O)[nH]3)n2)cc1 | 115.0 | i | i | i | i | -7.66* | i | i | 260.5%* | i | · | · | · | · | i | i
CC(C(=O)N1CCN(C2c3ccccc3-c3ccccc32)CC1)N1C(=O)c2ccccc2C1=O (stereo not given) | 90.9 | i | i | i | i | i | · | · | · | · | · | · | · | · | · | ·
CC1CCCCN1CC(O)COCCC12CC3CC(CC(C3)C1)C2 (stereo not given) | 112.6 | i | i | i | i | i | · | · | · | · | · | · | · | · | · | ·
CCCCCCc1ccc(N2C[C@H](CCCCC)[C@@H](CC(=O)NCc3ccccc3)C2=O)cc1 | 93.9 | i | i | 22.5* | i | i | · | · | · | · | 344.5%* | i | 77.0%* | i | i | 169.0%*
Cc1nc2cc(NCc3ccc(Cl)cc3)ccc2n1C | 106.3 | i | i | i | i | -7.07* | 51.0%* | -14.7%* | i | -300.0%* | · | · | · | · | 60.0%* | i
O=C1NC(=S)S/C1=C/c1ccc(Oc2cnccn2)cc1 | 109.7 | i | i | i | i | i | · | · | · | · | · | · | · | · | · | ·
COc1ccc(CCn2c(=N)c(C(=O)NCCN3CCOCC3)cc3c(=O)n4ccccc4nc32)cc1OC | 87.8 | i | i | i | i | -5.59* | · | · | · | · | 151.5%* | 109.0%* | 54.0%* | 44.5%* | 63.5%* | ·
COC(=O)c1ccc(Cl)cc1N(Cc1c(F)cccc1Cl)S(C)(=O)=O | 83.7 | i | 65* | i | i | -5.27* | · | · | · | · | 303.0%* | 113.0%* | 44.0%* | 38.5%* | i | ·
Cc1cc(N2CCCC2)nc2ccc(NC(=S)NCCCOC(C)C)cc12 | 101.4 | i | i | i | i | -7.13* | · | · | · | · | -126.5%* | i | -22.0%* | 46.0%* | 42.0%* | i
CCCCOC(=O)/C(=C/c1cn(C)c2ccccc12)NC(=O)c1ccc(OC)cc1 | 102.4 | i | i | i | i | i | · | · | · | · | · | · | · | · | · | ·
Cc1ccc2cc(CN(CC3CCCO3)C(=S)NCc3ccco3)c(=O)[nH]c2c1C (stereo not given) | 91.7 | i | i | i | i | i | · | · | · | · | · | · | · | · | · | ·

From PubChem BioAssay
